From ChEMBL document CHEMBL1144446, “Synthesis and Src kinase inhibitory activity of 2-phenyl- and 2-thienyl-7-phenylaminothieno[3,2-b]pyridine-6-carbonitriles” (J Med Chem, 2005)

Key:
[1] = target: Proto-oncogene tyrosine-protein kinase Src (Homo sapiens, UniProt P12931); test: Inhibition of Src protein tyrosine kinase in LANCE format enzyme assay
[2] = Plasma concentration upon oral dose at 50 mg/kg in mouse after 4 hours; assay type: ADME, organism-based; design: dose 50 mg/kg, route oral
Outline: (§1)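 Nude mice received one oral dose of 50 mg/kg in a vehicle of 0.5% methylcellulose and 0.4% Tween 80. Plasma was sampled at 4 and 24 h and analyzed for the amount of parent compound remaining, reported in µg/mL.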

[3] = Plasma concentration upon oral dose at 50 mg/kg in mouse after 24 hours; assay type: ADME, organism-based; design: dose 50 mg/kg, route oral; outline: as §1
K562 = test: cells; details: Homo sapiens

Chain of Proto-oncogene tyrosine-protein kinase Src (P12931 2-536 limits assumed): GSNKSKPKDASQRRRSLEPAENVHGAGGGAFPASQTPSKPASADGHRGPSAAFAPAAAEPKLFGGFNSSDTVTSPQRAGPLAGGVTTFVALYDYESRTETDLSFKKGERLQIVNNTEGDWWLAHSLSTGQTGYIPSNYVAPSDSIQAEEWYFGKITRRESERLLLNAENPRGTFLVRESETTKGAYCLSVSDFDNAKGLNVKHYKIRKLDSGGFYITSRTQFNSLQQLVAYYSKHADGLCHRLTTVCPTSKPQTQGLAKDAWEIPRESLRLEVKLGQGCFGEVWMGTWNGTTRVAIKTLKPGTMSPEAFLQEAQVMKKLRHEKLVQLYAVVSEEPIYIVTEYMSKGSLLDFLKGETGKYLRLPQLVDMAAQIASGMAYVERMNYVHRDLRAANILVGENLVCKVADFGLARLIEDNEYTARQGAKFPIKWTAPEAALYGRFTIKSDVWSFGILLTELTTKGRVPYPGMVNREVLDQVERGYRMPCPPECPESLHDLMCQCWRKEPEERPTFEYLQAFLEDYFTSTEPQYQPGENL

SMILES	IC50 [1] [nM]	concentration at 4 h [2] [ng/mL]	concentration at 24 h [3] [ng/mL]	IC50 (K562) [nM]
COc1cc(Nc2c(C#N)cnc3cc(-c4ccsc4CN4CCN(C)CC4)sc23)c(Cl)cc1Cl	420			
CCN1CCN(Cc2ccc(-c3cc4ncc(C#N)c(Nc5cc(OC)c(Cl)cc5Cl)c4s3)cc2)CC1	8.2			
CCCCNCc1ccc(-c2cc3ncc(C#N)c(Nc4cc(OC)c(Cl)cc4Cl)c3s2)cc1	11			
COc1cc(Nc2c(C#N)cnc3cc(-c4ccc(CN5CCN(C)CC5)cc4)sc23)c(Cl)cc1Cl		2200	400	32
COc1cc(Nc2c(C#N)cnc3cc(-c4ccc(C(=O)N(C)C)cc4)sc23)c(Cl)cc1Cl	23			
COc1cc(Nc2c(C#N)cnc3cc(-c4csc(CN5CCN(C)CC5)c4)sc23)c(Cl)cc1Cl		1000	320	
CCOc1cc(Nc2c(C#N)cnc3cc(-c4csc(CN5CCN(C)CC5)c4)sc23)c(Cl)cc1Cl	1300			
COc1cc(Nc2c(C#N)cnc3cc(-c4ccc(CN(C)C)cc4)sc23)c(Cl)cc1Cl	9.1	200	2	
COc1cc(Nc2c(C#N)cnc3cc(-c4ccc(N(C)C)cc4)sc23)c(Cl)cc1Cl	110			
COc1cc(Nc2c(C#N)cnc3cc(-c4ccc(CN5CCSCC5)cc4)sc23)c(Cl)cc1Cl	52			
CN(C)Cc1ccc(-c2cc3ncc(C#N)c(Nc4ccc(Cl)cc4Cl)c3s2)cc1	53			
COc1cc(Nc2c(C#N)cnc3cc(-c4ccc(CN5CCNCC5)cc4)sc23)c(Cl)cc1Cl	7.2	1100	3	
COc1cc(Nc2c(C#N)cnc3cc(-c4ccc(CN5CCCCC5)cc4)sc23)c(Cl)cc1Cl	17			

The remaining lines, values ahead:

IC50 [1] [nM]	concentration at 4 h [2] [ng/mL]	concentration at 24 h [3] [ng/mL]	IC50 (K562) [nM]	SMILES
15				COc1cc(Nc2c(C#N)cnc3cc(-c4ccc(CCN5CCN(C)CC5)cc4)sc23)c(Cl)cc1Cl
67				CN1CCN(Cc2cc(-c3cc4ncc(C#N)c(Nc5ccc(Cl)cc5Cl)c4s3)cs2)CC1
13	1600	59		COc1cc(Nc2c(C#N)cnc3cc(-c4ccc(C(=O)N5CCN(C)CC5)cc4)sc23)c(Cl)cc1Cl
8.8				COc1cc(Nc2c(C#N)cnc3cc(-c4ccc(CCN(C)C)cc4)sc23)c(Cl)cc1Cl
980				CCOc1cc(Nc2c(C#N)cnc3cc(-c4ccc(CN5CCN(C)CC5)cc4)sc23)c(Cl)cc1Cl
			20	COc1cc(Nc2c(C#N)cnc3cc(OCCCN4CCN(C)CC4)c(OC)cc23)c(Cl)cc1Cl [BOSUTINIB]
7.4	1700	69		COc1cc(Nc2c(C#N)cnc3cc(-c4ccc(CN5CCN(CCO)CC5)cc4)sc23)c(Cl)cc1Cl
140				CN1CCN(Cc2ccc(-c3cc4ncc(C#N)c(Nc5ccc(Oc6ccccc6)cc5)c4s3)cc2)CC1
